Measurements from ChEMBL document CHEMBL3600295, “Synthesis and biological evaluation of a series of fatty acid amides from Echinacea” (Bioorg Med Chem Lett, 2015).
Active and inactive are the calls of the source. The rule behind the calls is not given here.

Legend:
[1] = system: RAW264.7; assay: Inhibition of LPS-induced TNFalpha production in mouse RAW264.7 cells at 100 uM incubated for 18 hrs by ELISA method; type: functional; conditions: for inhibition at 100 µM: RAW264.7, 18 h
Method in brief: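 RAW 264.7 cells were co-treated with compound plus 10 ng/mL LPS (R595) for 18 h. Supernatant TNF-α was measured by commercial ELISA and compared with cells stimulated with LPS only.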

[2] = system: RAW264.7; assay: Cytotoxicity against mouse RAW264.7 cells at 100 uM incubated for 18 hrs by LDH release assay; type: cell-based; conditions: raw264.7, 18 h
Method in brief: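 RAW 264.7 murine macrophage-like cells were treated with compound for 18 h. Culture supernatants were then collected and assayed for lactate dehydrogenase activity released from dead or dying cells, using a commercial LDH cytotoxicity kit. Vehicle and lysis-buffer controls were included. Data are means ± SD, n = 2.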

[3] = system: RAW264.7; assay: Effect on TNFalpha production in mouse RAW264.7 cells at 100 uM incubated for 18 hrs by ELISA method; type: cell-based; conditions: raw264.7, 18 h
Method in brief: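 Compound alone, without LPS, was added to RAW 264.7 murine macrophage-like cells and incubated 18 h. TNF-α in culture supernatants was quantified by commercial ELISA and compared with levels from unstimulated cells.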

Structure (SMILES) | inhibition [1] | Activity [2] | Activity [3] | inhibition at 100 µM [1] [%]
CCCCCCCCCCCc1nc(C(C)C)cs1 | inactive | Non-toxic |  | 
CCCCCCCCC/C=C/C(=O)NCC(C)C | Active | Non-toxic | Non-toxic | 
CCCC(=O)NCC(C)C | Active | Non-toxic | Non-toxic | 
CCCCCCCCCCCC(=O)NCC(C)C | Active | Non-toxic | Non-toxic | 
CCCCCCCCCCCC(=O)NCc1ccccc1 [N-BENZYLDODECANAMIDE] |  | Non-toxic | Non-toxic | 32.4
CCCCCCCCCC(=O)NCC(C)C [TETRAHYDROPELLITORINE] | Active | Non-toxic | Non-toxic | 
CCCCCCC/C=C/C=C/C(=O)NCC(C)C | Active | Non-toxic | Non-toxic | 
CCCCCCCCCCCCNCC(C)C |  | Toxic | Non-toxic | 99.8
CCCCCC(=O)NCC(C)C | Active | Non-toxic | Non-toxic | 
CCCCCCCCCCCC(=O)NCCCCCC | Active | Non-toxic | Non-toxic | 
CCCCCCCC(=O)NCC(C)C | Active | Non-toxic | Non-toxic | 
CCCCCCCCCCCC(=O)NCC(C)CC (stereo not drawn) | Active | Non-toxic | Non-toxic | 
CCCCCCCCC/C=C/C(=O)NCC(C)CC (stereo not drawn) | Active | Toxic | Non-toxic | 
CCCCCCCCC/C=C/C(=O)NCc1ccccc1 |  | Non-toxic | Non-toxic | 29.8
CCCCCCCCCCCc1nc(CC(C)C)cs1 | inactive | Non-toxic |  | 
